Active and inactive are the calls of the source. The rule behind the calls is not given here.
How the values were obtained:
MCF7 [1] = test: Growth inhibition of human MCF7 cells by MTT assay; format: functional, cell-based
Outline: (§1)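 MTT viability. Cells seeded for 24 h, then exposed to compound for 48 h in DMEM/F-12 or DMEM with 5% FBS. Vehicle controls received matching DMSO. MTT added at 0.5 mg/mL for 3 h at 37 °C. Formazan dissolved in DMSO and absorbance read at 570 nm.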

MCF7 [2] = test: Induction of cell cycle arrest in human MCF7 cells assessed as increase in accumulation at S phase at 5 and 10 uM by propidium iodide staining based flow cytometry relative to untreated control; format: functional
Outline: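 MCF-7 seeded at 1×10^5 cells/well and attached overnight, then given 0, 1, 5 or 10 µM for 24 h. Cells pooled, fixed overnight in 70% ice-cold ethanol, treated with RNase A and stained with PI. Flow cytometry on 20000 events with doublets gated out. Mean ± S.D. (n = 3). Compared with DMSO vehicle by one-way ANOVA with Dunnett's test.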

A549 [3] = test: Induction of apoptosis in human A549 cells assessed as caspe-3/7 activation at 5 to 20 uM incubated for 24 hrs by Caspase-Glo 3/7 luminescence assay; format: functional, cell-based
Outline: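 A549 cells plated at 1 x 10^4 per well and allowed 24 h to settle. Medium removed, then compounds added for 24 h at 5, 10 and 20 μM. Vehicle controls received equivalent DMSO. Caspase-3/7 activity read by Caspase-Glo 3/7 luminescence (RLU). Mean ± S.D. (n = 5), experiment done 3 times. Compared with vehicle by one-way ANOVA with Dunnett's test.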

[4] = molecular target: Rhodopsin kinase GRK1 (Homo sapiens) (UniProt Q15835); test: Inhibition of GRK1 (unknown origin) at 10 uM using [33P]-ATP after 20 to 40 mins by scintillation counting method
MCF7 [5] = test: Induction of apoptosis in human MCF7 cells assessed as early apoptotic cells level at 10 uM incubated for 24 hrs by Annexin V PI/FITC staining based flow cytometry (reference value: 17.4%); format: functional
[6] = molecular target: 3-phosphoinositide-dependent protein kinase 1 (Homo sapiens) (UniProt O15530); test: Inhibition of PDK1 (unknown origin) at 10 uM using [33P]-ATP after 20 to 40 mins by scintillation counting method
MCF7 [7] = test: Induction of apoptosis in human MCF7 cells assessed as viable cells level at 5 uM incubated for 24 hrs by Annexin V PI/FITC staining based flow cytometry (reference value: 72.3%); format: functional
[8] = molecular target: Serine/threonine-protein kinase Sgk1 (Homo sapiens) (UniProt O00141); test: Inhibition of SGK1 (unknown origin) at 10 uM using [33P]-ATP after 20 to 40 mins by scintillation counting method
[9] = molecular target: Mitogen-activated protein kinase kinase kinase 5 (Homo sapiens) (UniProt Q99683); test: Inhibition of ASK1 (unknown origin) at 10 uM using [33P]-ATP after 20 to 40 mins by scintillation counting method
[10] = molecular target: Serine/threonine-protein kinase Nek1 (Homo sapiens) (UniProt Q96PY6); test: Inhibition of NEK1 (unknown origin) at 10 uM using [33P]-ATP after 20 to 40 mins by scintillation counting method
MCF7 [11] = test: Induction of apoptosis in human MCF7 cells assessed as late necrosis cells level at 5 uM incubated for 24 hrs by Annexin V PI/FITC staining based flow cytometry (reference value: […]); format: functional
MCF7 [12] = test: Induction of apoptosis in human MCF7 cells assessed as late apoptotic cells level at 5 uM incubated for 24 hrs by Annexin V PI/FITC staining based flow cytometry (reference value: 9%); format: functional
[13] = molecular target: Ribosomal protein S6 kinase alpha-5 (Homo sapiens) (UniProt O75582); test: Inhibition of MSK1 (unknown origin) at 10 uM using [33P]-ATP after 20 to 40 mins by scintillation counting method
MCF7 [14] = test: Induction of apoptosis in human MCF7 cells assessed as late apoptotic cells level at 1 uM incubated for 24 hrs by Annexin V PI/FITC staining based flow cytometry (reference value: 9%); format: functional
MCF7 [15] = test: Induction of apoptosis in human MCF7 cells assessed as late necrosis cells level at 10 uM incubated for 24 hrs by Annexin V PI/FITC staining based flow cytometry (reference value: […]); format: functional
[16] = molecular target: cGMP-dependent protein kinase 1 (Homo sapiens) (UniProt Q13976); test: Inhibition of PRKG1 (unknown origin) at 10 uM using [33P]-ATP after 20 to 40 mins by scintillation counting method
[17] = molecular target: Epidermal growth factor receptor (Homo sapiens) (UniProt P00533); test: Inhibition of EGFR (unknown origin) at 10 uM using [33P]-ATP after 20 to 40 mins by scintillation counting method
[18] = molecular target: Tyrosine-protein kinase Blk (Homo sapiens) (UniProt P51451); test: Inhibition of BLK (unknown origin) at 10 uM using [33P]-ATP after 20 to 40 mins by scintillation counting method
MCF7 [19] = test: Induction of apoptosis in human MCF7 cells assessed as late apoptotic cells level at 10 uM incubated for 24 hrs by Annexin V PI/FITC staining based flow cytometry (reference value: 9%); format: functional
A549 [20] = test: Growth inhibition of human A549 cells by MTT assay; format: functional, cell-based; outline: as §1
MCF7 [21] = test: Induction of apoptosis in human MCF7 cells assessed as viable cells level at 1 uM incubated for 24 hrs by Annexin V PI/FITC staining based flow cytometry (reference value: 72.3%); format: functional
[22] = molecular target: Vascular endothelial growth factor receptor 1 (Homo sapiens) (UniProt P17948); test: Inhibition of FLT1 (unknown origin) at 10 uM using [33P]-ATP after 20 to 40 mins by scintillation counting method
[23] = molecular target: Glycogen synthase kinase-3 alpha (Homo sapiens) (UniProt P49840); test: Inhibition of GSK3alpha (unknown origin) at 10 uM using [33P]-ATP after 20 to 40 mins by scintillation counting method
MCF7 [24] = test: Induction of apoptosis in human MCF7 cells assessed as late necrosis cells level at 1 uM incubated for 24 hrs by Annexin V PI/FITC staining based flow cytometry (reference value: […]); format: functional
MCF7 [25] = test: Induction of apoptosis in human MCF7 cells assessed as viable cells level at 10 uM incubated for 24 hrs by Annexin V PI/FITC staining based flow cytometry (reference value: 72.3%); format: functional
Hep 3B2 = test: Growth inhibition of human Hep3B cells by MTT assay; format: functional, cell-based; outline: as §1

Chain of Tyrosine-protein kinase Blk (Homo sapiens) (P51451 2-505 limits assumed): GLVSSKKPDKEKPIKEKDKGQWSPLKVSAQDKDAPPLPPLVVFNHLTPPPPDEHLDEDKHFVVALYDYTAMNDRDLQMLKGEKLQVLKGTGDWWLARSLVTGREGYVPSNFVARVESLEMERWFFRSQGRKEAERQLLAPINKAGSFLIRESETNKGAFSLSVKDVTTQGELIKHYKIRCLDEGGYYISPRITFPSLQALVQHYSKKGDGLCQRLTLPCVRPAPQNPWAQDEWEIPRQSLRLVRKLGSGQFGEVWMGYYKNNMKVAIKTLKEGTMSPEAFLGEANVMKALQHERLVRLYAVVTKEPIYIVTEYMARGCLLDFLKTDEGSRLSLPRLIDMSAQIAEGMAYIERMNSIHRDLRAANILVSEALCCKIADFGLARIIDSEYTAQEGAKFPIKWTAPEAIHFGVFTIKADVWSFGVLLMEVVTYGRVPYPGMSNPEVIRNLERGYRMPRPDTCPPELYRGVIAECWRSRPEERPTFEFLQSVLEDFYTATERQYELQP
Chain of Glycogen synthase kinase-3 alpha (Homo sapiens) (P49840 2-483 limits assumed): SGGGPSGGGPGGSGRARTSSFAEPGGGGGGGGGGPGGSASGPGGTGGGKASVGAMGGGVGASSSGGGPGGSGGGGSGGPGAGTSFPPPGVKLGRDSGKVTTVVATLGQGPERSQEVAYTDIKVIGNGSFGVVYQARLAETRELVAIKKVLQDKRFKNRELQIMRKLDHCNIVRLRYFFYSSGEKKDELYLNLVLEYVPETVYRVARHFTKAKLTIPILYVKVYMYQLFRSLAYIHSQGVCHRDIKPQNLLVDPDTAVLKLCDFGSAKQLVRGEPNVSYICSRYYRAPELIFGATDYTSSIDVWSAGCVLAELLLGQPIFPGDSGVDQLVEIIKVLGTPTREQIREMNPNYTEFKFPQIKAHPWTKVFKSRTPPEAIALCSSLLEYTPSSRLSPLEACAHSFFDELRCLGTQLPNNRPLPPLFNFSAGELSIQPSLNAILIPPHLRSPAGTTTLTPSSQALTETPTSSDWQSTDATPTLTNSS
Chain of Vascular endothelial growth factor receptor 1 (Homo sapiens) (P17948 whole entry): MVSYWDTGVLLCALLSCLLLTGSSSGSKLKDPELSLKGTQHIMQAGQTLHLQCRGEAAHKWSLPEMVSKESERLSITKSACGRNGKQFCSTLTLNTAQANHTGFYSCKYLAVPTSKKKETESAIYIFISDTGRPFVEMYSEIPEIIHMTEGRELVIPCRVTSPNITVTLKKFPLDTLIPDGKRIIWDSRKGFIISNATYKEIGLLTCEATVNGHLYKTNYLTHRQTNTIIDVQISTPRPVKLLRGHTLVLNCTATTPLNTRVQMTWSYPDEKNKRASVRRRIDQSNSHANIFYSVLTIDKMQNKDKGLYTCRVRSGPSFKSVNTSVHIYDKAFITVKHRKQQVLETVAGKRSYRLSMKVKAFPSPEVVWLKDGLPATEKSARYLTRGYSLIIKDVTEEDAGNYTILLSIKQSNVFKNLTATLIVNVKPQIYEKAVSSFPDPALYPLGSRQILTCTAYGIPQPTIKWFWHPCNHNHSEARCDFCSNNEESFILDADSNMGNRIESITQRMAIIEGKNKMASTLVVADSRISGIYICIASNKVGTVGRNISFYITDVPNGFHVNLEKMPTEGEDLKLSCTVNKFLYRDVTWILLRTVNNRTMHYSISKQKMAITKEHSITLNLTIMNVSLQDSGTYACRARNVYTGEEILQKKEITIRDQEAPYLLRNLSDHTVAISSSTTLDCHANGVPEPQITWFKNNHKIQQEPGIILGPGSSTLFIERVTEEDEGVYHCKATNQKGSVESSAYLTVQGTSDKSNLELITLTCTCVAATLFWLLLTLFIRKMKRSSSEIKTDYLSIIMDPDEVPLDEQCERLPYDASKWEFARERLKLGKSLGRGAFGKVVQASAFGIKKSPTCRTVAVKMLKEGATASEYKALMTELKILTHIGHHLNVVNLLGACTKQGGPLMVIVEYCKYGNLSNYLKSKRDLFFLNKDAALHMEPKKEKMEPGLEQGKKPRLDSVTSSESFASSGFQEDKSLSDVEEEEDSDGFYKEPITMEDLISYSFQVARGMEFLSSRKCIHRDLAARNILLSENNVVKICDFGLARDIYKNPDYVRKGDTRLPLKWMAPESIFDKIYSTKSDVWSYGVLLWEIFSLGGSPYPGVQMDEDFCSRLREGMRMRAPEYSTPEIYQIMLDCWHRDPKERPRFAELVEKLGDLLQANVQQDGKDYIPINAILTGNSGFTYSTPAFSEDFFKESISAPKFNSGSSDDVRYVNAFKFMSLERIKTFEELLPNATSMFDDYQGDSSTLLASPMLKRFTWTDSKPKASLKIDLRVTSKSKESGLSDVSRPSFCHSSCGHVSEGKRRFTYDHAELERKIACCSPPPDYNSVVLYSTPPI
Chain of 3-phosphoinositide-dependent protein kinase 1 (Homo sapiens) (O15530 whole entry): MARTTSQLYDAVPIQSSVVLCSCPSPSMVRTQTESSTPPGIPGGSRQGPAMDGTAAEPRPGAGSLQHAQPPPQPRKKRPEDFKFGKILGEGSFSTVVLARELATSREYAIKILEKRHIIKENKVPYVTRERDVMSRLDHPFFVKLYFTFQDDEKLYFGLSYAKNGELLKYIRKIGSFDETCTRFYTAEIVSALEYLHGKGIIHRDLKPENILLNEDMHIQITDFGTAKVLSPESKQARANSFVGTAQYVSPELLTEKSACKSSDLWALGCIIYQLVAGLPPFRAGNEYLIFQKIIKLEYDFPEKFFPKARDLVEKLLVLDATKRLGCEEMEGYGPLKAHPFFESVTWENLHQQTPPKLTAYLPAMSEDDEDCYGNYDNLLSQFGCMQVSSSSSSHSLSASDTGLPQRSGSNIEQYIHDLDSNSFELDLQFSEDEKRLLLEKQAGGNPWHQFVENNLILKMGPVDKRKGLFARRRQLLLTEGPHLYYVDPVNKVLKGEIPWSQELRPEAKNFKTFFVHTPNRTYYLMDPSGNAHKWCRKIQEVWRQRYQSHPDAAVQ
Chain of Epidermal growth factor receptor (Homo sapiens) (P00533 whole entry): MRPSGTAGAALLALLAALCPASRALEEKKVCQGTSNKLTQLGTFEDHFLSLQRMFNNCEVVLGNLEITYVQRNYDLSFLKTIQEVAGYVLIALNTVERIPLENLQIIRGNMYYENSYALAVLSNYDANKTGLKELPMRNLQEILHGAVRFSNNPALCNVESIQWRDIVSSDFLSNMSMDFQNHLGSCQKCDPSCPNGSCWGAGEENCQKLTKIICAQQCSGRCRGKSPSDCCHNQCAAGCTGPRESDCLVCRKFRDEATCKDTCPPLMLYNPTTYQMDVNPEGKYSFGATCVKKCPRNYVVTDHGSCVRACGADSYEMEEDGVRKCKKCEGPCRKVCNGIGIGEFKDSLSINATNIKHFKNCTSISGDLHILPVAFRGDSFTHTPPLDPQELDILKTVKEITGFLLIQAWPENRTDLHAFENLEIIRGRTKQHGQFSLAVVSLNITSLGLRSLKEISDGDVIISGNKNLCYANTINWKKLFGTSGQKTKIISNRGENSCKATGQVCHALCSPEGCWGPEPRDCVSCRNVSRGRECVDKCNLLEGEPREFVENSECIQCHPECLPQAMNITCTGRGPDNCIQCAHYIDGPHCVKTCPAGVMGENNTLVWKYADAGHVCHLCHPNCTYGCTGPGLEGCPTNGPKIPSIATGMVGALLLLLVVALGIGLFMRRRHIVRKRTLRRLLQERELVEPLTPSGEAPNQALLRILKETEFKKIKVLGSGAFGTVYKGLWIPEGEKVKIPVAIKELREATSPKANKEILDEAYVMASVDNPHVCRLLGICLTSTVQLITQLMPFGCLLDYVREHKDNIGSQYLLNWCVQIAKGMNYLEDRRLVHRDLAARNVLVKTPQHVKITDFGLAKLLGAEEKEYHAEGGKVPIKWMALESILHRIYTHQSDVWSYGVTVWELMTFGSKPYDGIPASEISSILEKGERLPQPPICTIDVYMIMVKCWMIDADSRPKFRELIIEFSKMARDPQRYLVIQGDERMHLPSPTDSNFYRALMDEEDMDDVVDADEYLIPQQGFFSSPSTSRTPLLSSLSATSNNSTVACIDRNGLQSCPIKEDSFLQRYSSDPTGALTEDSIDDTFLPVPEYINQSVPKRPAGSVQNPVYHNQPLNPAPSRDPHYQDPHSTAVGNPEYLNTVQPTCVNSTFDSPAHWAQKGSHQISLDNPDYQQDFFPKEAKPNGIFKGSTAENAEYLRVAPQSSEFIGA
Chain of Ribosomal protein S6 kinase alpha-5 (Homo sapiens) (O75582 whole entry, looked up): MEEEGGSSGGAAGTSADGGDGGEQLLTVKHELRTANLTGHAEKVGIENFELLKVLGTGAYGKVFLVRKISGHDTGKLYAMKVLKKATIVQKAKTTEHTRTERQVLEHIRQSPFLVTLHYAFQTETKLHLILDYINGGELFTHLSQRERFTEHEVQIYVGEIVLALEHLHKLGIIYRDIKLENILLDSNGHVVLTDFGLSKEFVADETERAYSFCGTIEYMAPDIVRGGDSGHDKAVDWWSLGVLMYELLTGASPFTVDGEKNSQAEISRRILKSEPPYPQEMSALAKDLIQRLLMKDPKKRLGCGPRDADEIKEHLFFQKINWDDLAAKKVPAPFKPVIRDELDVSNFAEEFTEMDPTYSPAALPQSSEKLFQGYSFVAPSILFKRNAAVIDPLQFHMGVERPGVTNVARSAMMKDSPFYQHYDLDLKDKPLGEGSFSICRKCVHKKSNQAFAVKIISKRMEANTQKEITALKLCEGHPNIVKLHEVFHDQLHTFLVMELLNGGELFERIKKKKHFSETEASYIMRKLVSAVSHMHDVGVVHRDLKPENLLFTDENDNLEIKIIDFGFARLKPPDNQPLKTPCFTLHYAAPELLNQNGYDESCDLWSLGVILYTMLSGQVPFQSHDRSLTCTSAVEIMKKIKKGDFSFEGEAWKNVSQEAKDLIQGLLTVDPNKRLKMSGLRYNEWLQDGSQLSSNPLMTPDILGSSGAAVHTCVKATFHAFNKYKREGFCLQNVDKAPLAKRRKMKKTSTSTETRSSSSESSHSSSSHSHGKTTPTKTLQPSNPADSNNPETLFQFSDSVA

In the case of `Cc1ccc(NC(=O)c2c(N=Cc3ccc4ccccc4c3)c(C#N)c3n2CCC3)cc1`, the IC50 (MCF7 [1]) is reported as 7.76 µM, the Activity (MCF7 [2]) is reported as “Active” and the Activity (A549 [3]) is reported as “Active”. For the same compound, the inhibition [4] was 7%, the Activity (MCF7 [5]) was 24.2% and the inhibition [6] was -27%. For the same compound, the Activity (MCF7 [7]) was 66.9%, the inhibition [8] was -16% and the inhibition [9] was -19%. It also gave an inhibition [10] of 8%, an Activity (MCF7 [11]) of 1.1% and an Activity (MCF7 [12]) of 8.5%. The inhibition [13] was -43%, the Activity (MCF7 [14]) was 10.7% and the Activity (MCF7 [15]) was 0.8%. It also gave an inhibition [16] of -4%, an inhibition [17] of -47% and an inhibition [18] of -16%. The Activity (MCF7 [19]) was 12.9%, the IC50 (A549 [20]) was 3.24 µM and the Activity (MCF7 [21]) was 72.2%. The inhibition [22] was -10%, the inhibition [23] was -5% and the Activity (MCF7 [24]) was 0.8%. For the same compound, the Activity (MCF7 [25]) was 62.1% and the IC50 (Hep 3B2) was 8.69 µM.
